Test results as given in ChEMBL document CHEMBL1141682, “Discovery of novel potent and selective dipeptide hepatitis C virus NS3/4A serine protease inhibitors” (Bioorg Med Chem Lett, 2008).

Columns and labels:
[1] = Inhibition of full length HCV NS3/4A protease; set-up: species or system Hepacivirus hominis
How it was run: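 Full-length recombinant genotype 1 NS3 protease was run with a truncated NS4A cofactor in a biochemical assay. Inhibition constants (Ki) are reported.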

Hepatitis C virus = assay: Inhibition of HCV replication in human HuH7-Rep cells containing subgenomic bicistronic clone; type: functional, organism-based, Hepacivirus hominis; conditions: Huh-7
How it was run: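 Huh7 cells carried the subgenomic bicistronic replicon clone ET with a luciferase reporter. EC50 is the concentration that cut luciferase signal by 50% relative to untreated control.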

[2] = Metabolic stability in human liver microsomess after 15 mins at 5 uM; type: ADME, Microsome; conditions: liver microsomes
How it was run: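 Compound at 5 µM was incubated with human liver microsomes for 15 min at 37 °C. Stability is expressed as percent of compound metabolized.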

[3] = Cmax in Sprague-Dawley rat at 10 mg/kg, po; type: ADME, organism-based; set-up: dose 10 mg/kg, route oral; conditions: in vivo
How it was run: (§1)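 Male SD rats (n = 2 per route) got a single dose: 2 mg/kg IV in 20% hydroxypropyl-β-cyclodextrin, or 10 mg/kg oral in 50% PEG400 with 2.5% vitamin E-TPGS. Plasma was sampled out to 8 h. Heart and liver levels were taken at 8 h. Oral half-life was fitted over 2–8 h. Bioavailability compares oral against IV exposure.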

[4] = Plasma concentration in Sprague-Dawley rat at 10 mg/kg, po after 8 hrs; type: ADME, organism-based; set-up: dose 10 mg/kg, route oral; how it was run: as §1
MT4 = assay: Cytotoxicity against human MT4 cells by LTR-luciferase assay; type: functional
How it was run: (§2)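 Cytotoxicity was tested in MT4-LTR-Luc and Huh7-CMV-Luc reporter cell lines. Results are given as CC50.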

[5] = Plasma concentration in Sprague-Dawley rat at 2 mg/kg, iv after 2 hrs; type: ADME, organism-based; set-up: dose 2 mg/kg, route intravenous; how it was run: as §1
[6] = Plasma concentration in Sprague-Dawley rat at 2 mg/kg, iv after 4 hrs; type: ADME, organism-based; set-up: dose 2 mg/kg, route intravenous; how it was run: as §1
[7] = AUC (0 to 8 hrs) in Sprague-Dawley rat at 10 mg/kg, po; type: ADME, organism-based; set-up: time < 8 hr, dose 10 mg/kg, route oral; conditions: plasma; how it was run: as §1
[8] = Plasma concentration in Sprague-Dawley rat at 10 mg/kg, po after 0.5 hrs; type: ADME, organism-based; set-up: dose 10 mg/kg, route oral; how it was run: as §1
[9] = Plasma concentration in Sprague-Dawley rat at 10 mg/kg, po after 1 hr; type: ADME, organism-based; set-up: dose 10 mg/kg, route oral; how it was run: as §1
[10] = Plasma concentration in Sprague-Dawley rat at 10 mg/kg, po after 2 hrs; type: ADME, organism-based; set-up: dose 10 mg/kg, route oral; how it was run: as §1
[11] = Plasma concentration in Sprague-Dawley rat at 10 mg/kg, po after 4 hrs; type: ADME, organism-based; set-up: dose 10 mg/kg, route oral; how it was run: as §1
Rattus norvegicus [12] = assay: Clearance in Sprague-Dawley rat at 2 mg/kg, iv; type: ADME, organism-based; set-up: dose 2 mg/kg, route intravenous; conditions: in vivo; how it was run: as §1
Huh-7 = assay: Cytotoxicity against human HuH7 cells by CMV-luciferase assay; type: functional; how it was run: as §2
[13] = Half life (2 to 8 hrs) in Sprague-Dawley rat at 10 mg/kg, po; type: ADME, organism-based; set-up: dose 10 mg/kg, route oral; conditions: in vivo; how it was run: as §1
[14] = Tmax in Sprague-Dawley rat at 10 mg/kg, po; type: ADME, organism-based; set-up: dose 10 mg/kg, route oral; conditions: in vivo; how it was run: as §1
[15] = Oral bioavailability in Sprague-Dawley rat at 10 mg/kg, po; type: ADME, organism-based; conditions: in vivo; how it was run: as §1
[16] = Drug level in Sprague-Dawley rat liver at 2 mg/kg, iv after 8 hrs; type: ADME, organism-based; set-up: dose 2 mg/kg, route intravenous; conditions: read-out: Drug uptake; how it was run: as §1
[17] = Permeability from apical to basolateral side of human Caco-2 cells; type: ADME, cell-based
[18] = Volume of distribution in steady state in Sprague-Dawley rat at 2 mg/kg, iv; type: ADME, organism-based; set-up: dose 2 mg/kg, route intravenous; conditions: in vivo, read-out: Vdss; how it was run: as §1
[19] = Drug level in Sprague-Dawley rat heart at 10 mg/kg, po after 8 hrs; type: ADME, organism-based; set-up: dose 10 mg/kg, route oral; how it was run: as §1
[20] = Drug level in Sprague-Dawley rat heart at 2 mg/kg, iv after 8 hrs; type: ADME, organism-based; set-up: dose 2 mg/kg, route intravenous; conditions: read-out: Drug uptake; how it was run: as §1
[21] = Plasma concentration in Sprague-Dawley rat at 2 mg/kg, iv after 1 hr; type: ADME, organism-based; set-up: dose 2 mg/kg, route intravenous; how it was run: as §1
Rattus norvegicus [22] = assay: AUC (0 to infinity) in Sprague-Dawley rat at 2 mg/kg, iv; type: ADME, organism-based, Plasma; set-up: time infinity, dose 2 mg/kg, route intravenous; conditions: in vivo; how it was run: as §1
[23] = Half life (2 to 8 hrs) in Sprague-Dawley rat at 2 mg/kg, iv; type: ADME, organism-based; set-up: dose 2 mg/kg, route intravenous; conditions: in vivo
[24] = Drug level in Sprague-Dawley rat liver at 10 mg/kg, po after 8 hrs; type: ADME, organism-based; set-up: dose 10 mg/kg, route oral; conditions: read-out: Drug uptake; how it was run: as §1
[25] = Plasma concentration in Sprague-Dawley rat at 2 mg/kg, iv after 8 hrs; type: ADME, organism-based; set-up: dose 2 mg/kg, route intravenous; how it was run: as §1
[26] = AUC (0 to 8 hrs) in Sprague-Dawley rat at 2 mg/kg, iv; type: ADME, organism-based; set-up: time < 8 hr, dose 2 mg/kg, route intravenous; conditions: plasma; how it was run: as §1
[27] = AUC (0 to infinity) in Sprague-Dawley rat at 10 mg/kg, po; type: ADME, organism-based; set-up: time infinity, dose 10 mg/kg, route oral; conditions: plasma; how it was run: as §1
[28] = Plasma concentration in Sprague-Dawley rat at 2 mg/kg, iv after 0.33 hrs; type: ADME, organism-based; set-up: dose 2 mg/kg, route intravenous; how it was run: as §1
[29] = Plasma concentration in Sprague-Dawley rat at 2 mg/kg, iv after 0.12 hrs; type: ADME, organism-based; set-up: dose 2 mg/kg, route intravenous; how it was run: as §1

For `COc1ccc2c(O[C@@H]3C[C@H]4C(=O)N[C@]5(C(=O)NS(=O)(=O)C6(C)CC6)C[C@H]5/C=C\CCCCCC(=O)N4C3)cc(-c3nc(C(C)C)cs3)nc2c1C`, the Ki [1] was 0.4 nM, the EC50 (Hepatitis C virus) was 14.1 nM and the metabolized at 0.25 h, 5 µM [2] was 28.8%.

In the case of `COc1ccc2c(O[C@@H]3C[C@H]4C(=O)N[C@]5(C(=O)O)C[C@H]5/C=C\CCCCCCC(=O)N4C3)cc(-c3csc(NC(C)C)n3)nc2c1`, the Ki [1] is reported as 46 nM and the EC50 (Hepatitis C virus) is reported as 1980 nM.

For `COc1ccc2c(O[C@@H]3C[C@H]4C(=O)N[C@]5(C(=O)NS(=O)(=O)C6CC6)C[C@H]5/C=C\CCCCCC(=O)N4C3)cc(-c3nc(C(C)C)cs3)nc2c1`, the Ki [1] was 0.4 nM, the EC50 (Hepatitis C virus) was 23.9 nM and the metabolized at 0.25 h, 5 µM [2] was 82.4%.

Compound `COc1ccc2c(O[C@@H]3C[C@H]4C(=O)N[C@]5(C(=O)NS(=O)(=O)C6CC6)C[C@H]5/C=C\CCCCCCC(=O)N4C3)cc(-c3nc(C(C)C)cs3)nc2c1C` has a Ki [1] of 2.8 nM and an EC50 (Hepatitis C virus) of 5.84 nM.

For `COc1ccc2c(O[C@@H]3C[C@H]4C(=O)N[C@]5(C(=O)NS(=O)(=O)C6CC6)C[C@H]5/C=C\CCCCCC(=O)N4C3)cc(-c3nc(C(C)C)cs3)nc2c1C`, the Ki [1] was 0.2 nM, the EC50 (Hepatitis C virus) was 3.55 nM and the metabolized at 0.25 h, 5 µM [2] was 50.2%.

`COc1ccc2c(O[C@@H]3C[C@H]4C(=O)N[C@]5(C(=O)NS(=O)(=O)C6CC6)C[C@H]5/C=C\CCCCCCC(=O)N4C3)cc(-c3nc(C(C)C)cs3)nc2c1` showed a Ki [1] of 0.65 nM, an EC50 (Hepatitis C virus) of 18 nM and a metabolized at 0.25 h, 5 µM [2] of 98%.

`COc1ccc2c(O[C@@H]3C[C@H]4C(=O)N[C@]5(C(=O)NS(=O)(=O)C6CC6)C[C@H]5/C=C\CCCCCCC(=O)N4C3)cc(-c3nccs3)nc2c1` showed a Ki [1] of 1 nM, an EC50 (Hepatitis C virus) of 16.8 nM and a metabolized at 0.25 h, 5 µM [2] of 100%.

Work on `COc1ccc2c(O[C@@H]3C[C@H]4C(=O)N[C@]5(C(=O)NS(=O)(=O)C6(C)CC6)C[C@H]5/C=C\CCCCCC(=O)N4C3)cc(-c3nc(C(C)C)cs3)nc2c1Cl` yielded a Cmax [3] of 715 ng/mL, a concentration at 8 h [4] of 133 ng/mL and a CC50 (MT4) of over 20000 nM. It also gave a Ki [1] of 0.2 nM, a concentration at 2 h [5] of 290 ng/mL and a concentration at 4 h [6] of 139 ng/mL. The AUC(0-t) at 8 h [7] was 3070 ng·h/mL, the concentration at 0.5 h [8] was 698 ng/mL and the concentration at 1 h [9] was 693 ng/mL. The concentration at 2 h [10] was 632 ng/mL, the concentration at 4 h [11] was 363 ng/mL and the CL (Rattus norvegicus [12]) was 65.7 mL/min/kg. It also gave a CC50 (Huh-7) of over 20000 nM, a half-life [13] of 2.73 h and a Tmax [14] of 0.75 h. For the same compound, the bioavailability [15] was 31%, the EC50 (Hepatitis C virus) was 3.76 nM and the concentration at 8 h [16] was 3660 ng/g. The Papp A→B [17] was 11.1 ×10⁻⁶ cm/s, the Vd [18] was 2.75 L/kg and the concentration at 8 h [19] was 35.8 ng/g. It also gave a concentration at 8 h [20] of 15.1 ng/g, a concentration at 1 h [21] of 449 ng/mL and an AUC (Rattus norvegicus [22]) of 2154 ng·h/mL. For the same compound, the half-life [23] was 2.49 h, the concentration at 8 h [24] was 7660 ng/g and the concentration at 8 h [25] was 53 ng/mL. For the same compound, the AUC(0-t) at 8 h [26] was 1960 ng·h/mL, the metabolized at 0.25 h, 5 µM [2] was 42.6% and the AUC(0-inf) [27] was 3610 ng·h/mL. For the same compound, the concentration at 0.33 h [28] was 708 ng/mL and the concentration at 0.12 h [29] was 1500 ng/mL.

For `COc1ccc2c(O[C@@H]3C[C@H]4C(=O)N[C@]5(C(=O)NS(=O)(=O)C6CC6)C[C@H]5/C=C\CCCCCCC(=O)N4C3)cc(-c3csc(NC(C)C)n3)nc2c1`, the Ki [1] was 0.9 nM, the EC50 (Hepatitis C virus) was 20.4 nM and the metabolized at 0.25 h, 5 µM [2] was 91.5%.

Compound `COc1ccc2c(O[C@@H]3C[C@H]4C(=O)N[C@]5(C(=O)O)C[C@H]5/C=C\CCCCCCC(=O)N4C3)cc(-c3nc(C(C)C)cs3)nc2c1` has a Ki [1] of 18 nM and an EC50 (Hepatitis C virus) of 5040 nM.

In the case of `COc1ccc2c(O[C@@H]3C[C@H]4C(=O)N[C@]5(C(=O)NS(=O)(=O)C6CC6)C[C@H]5/C=C\CCCCCC(=O)N4C3)cc(-c3nc(C(C)C)cs3)nc2c1Cl`, the Ki [1] is reported as 0.4 nM and the EC50 (Hepatitis C virus) is reported as 11.7 nM.

Compound `COc1ccc2c(O[C@@H]3C[C@H]4C(=O)N[C@]5(C(=O)NS(=O)(=O)C6CC6)C[C@H]5/C=C\CCCCCCC(=O)N4C3)cc(-c3nccs3)nc2c1C` has a Ki [1] of 0.5 nM, an EC50 (Hepatitis C virus) of 4.37 nM and a metabolized at 0.25 h, 5 µM [2] of 98.4%.

`COc1ccc2c(O[C@@H]3C[C@H]4C(=O)N[C@]5(C(=O)NS(=O)(=O)C6CC6)C[C@H]5/C=C\CCCCCCC(=O)N4C3)cc(-c3cscn3)nc2c1` showed a Ki [1] of 0.5 nM and an EC50 (Hepatitis C virus) of 3.97 nM.

Compound `COc1ccc2c(O[C@@H]3C[C@H]4C(=O)N[C@]5(C(=O)NS(=O)(=O)C6CC6)C[C@H]5/C=C\CCCCCCC(=O)N4C3)cc(-c3nccs3)nc2c1Br` has a Ki [1] of 0.1 nM, an EC50 (Hepatitis C virus) of 1.9 nM and a metabolized at 0.25 h, 5 µM [2] of 100%.

`COc1ccc2c(O[C@@H]3C[C@H]4C(=O)N[C@]5(C(=O)O)C[C@H]5/C=C\CCCCC[C@H](NC(=O)OC5CCCC5)C(=O)N4C3)cc(-c3csc(NC(C)C)n3)nc2c1` [CILUPREVIR] showed a Ki [1] of 0.3 nM, an EC50 (Hepatitis C virus) of 1.63 nM and a metabolized at 0.25 h, 5 µM [2] of 28.5%.
